In the library only some 3.6% were active in any assay of this set; here they are far more common.
SKKanGAS inh = blocks kanamycin growth of S. pyogenes SKKanGAS strain; BacTiter-Glo, 6 h; inhibition, % at 7.5 µM; 300,000 compounds, 1.3% hits;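 active = mean replicate score, as percent of positive control median, at least 50; inconclusive = mean below 50 but one replicate at or above 50; inactive = mean and every replicate below 50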;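 note: strain carries kanamycin resistance gene driven by streptokinase promoter and grows in 40 µg/ml kanamycin; loss of luminescence reflects streptokinase promoter inhibition or plain growth inhibition; 0% = median of DMSO wells and 100% = positive control at its reference dose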
PfHsp90 yeast 2 = growth inhibition of yeast expressing Plasmodium Hsp90. inhibition, % at 9.4 µM. S. cerevisiae expressing PfHsp90, BacTiter-Glo ATP, 48 h; yeast lacking PDR1 and PDR3 efflux regulators. 310,000 compounds, 0.32% hits. AID 504621;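 active = every replicate shows inhibition above about 80%, whatever the replicate mean, limit read from the data; inconclusive = mean inhibition reaches the set limit but some replicate falls short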;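 note: 0% = DMSO neutral controls and 100% = 20 µM radicicol positive controls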
T cruzi inh = T. cruzi replication inhibition | T. cruzi beta-gal in NIH3T3, luminescence, 90 h | inhibition, % (test concentration not listed) | 300,000 compounds, 1.4% hits;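 active = mean inhibition across valid replicates above about 55%, limit read from the data; inconclusive = mean below that limit but half or more replicates reach it; inactive = mean below it, under half of replicates reach it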;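 note: signal also drops with host cell toxicity which is not excluded here; 0% = plate median of DMSO wells and 100% = zero luminescence signal; higher percent means less beta-gal luminescence so fewer parasites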
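System: mouse NIH/3T3 fibroblasts infected with β-gal-expressing T. cruzi Tulahuen C4 / Input: NIH/3T3 cells, 5,000 per well / Buffer or medium: Low-serum DMEM with 2% FBS / Probe or stimulus: 5000 reporter trypomastigotes per well / Schedule: ≥90 h infection period, 3 h prior cell attachment / Measured by: GalScreen luminescence, 60 min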
HIF activator = HIF pathway transcriptional activation; U2OS HRE-luciferase reporter, luminescence; normalized: DMSO 0%, desferrioxamine 100%; activation, % at 7.5 µM (by protocol); 300,000 compounds, 0.32% hits; AID 1910;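 active = mean activation of at least 10% of the iron chelator positive control signal, with at least half of replicates also reaching 10%; inconclusive = mean and replicate majority disagree about reaching 10%; inactive = mean and most replicates under 10%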
CSC inhib = blocks cancer stem cells; cancer stem cell-like cells viability, luminescence; inhibition, % at 7.5 µM; 300,000 compounds, 1.1% hits; in the data active = inhibition above about 75%; inconclusive = no clear call, values can overlap the other calls; tested in HMLE shEcad cells
Beta cell apopt = blocks beta cell apoptosis | protection from apoptosis, % (test concentration not listed) | INS-1E cytokine-induced death, ATP luminescence, 48 h; percent of positive-control rescue, neutral wells zero | 300,000 compounds, 0.8% hits | AID 435005;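 active = Every replicate reaches about 75%, or at least half do and their mean reaches it too, limit read from the data; inconclusive = At least half of replicates reach the limit but their mean does not; inactive = Under half of replicates reach the limit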;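 note: 0% = cytokine-treated negative control wells and 100% = positive control rescue; higher means more ATP so stronger rescue from cytokine killing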
Starred values were filed as active, the others as inactive; ? = inconclusive; . = no result shown.

SMILES | SKKanGAS inh | PfHsp90 yeast 2 | T cruzi inh | HIF activator | CSC inhib | Beta cell apopt
COc1ccccc1/C=N\Nc1cn[nH]c(=O)c1Cl | -11.9 | -1.3 | -0.7 | -0.1 | 5.2 | 4.5
COc1ccc(CN2CCCC(CO)(Cc3cccc(Cl)c3)C2)cc1OC (stereo not drawn) | 1.6 | 19.7 | 55.5* | 0.8 | 15.1 | -0.9
Cc1c(NS(=O)(=O)c2cccc(C(=O)NCc3cccc(Cl)c3)c2)c(=O)n(-c2ccccc2)n1C | . | 23.0 | . | . | . | .
CCCCNc1c2c3c(cccc3n(C)c1=O)C(=O)c1ccccc1-2 | 53.6* | -0.7 | 45.2 | 1.4 | 62.8 | 9.5
COc1ccc(/C=N/Nc2ccccc2)cc1Cn1nc(C)c([N+](=O)[O-])c1C | -4.6 | -5.2 | 19.5 | 0.0 | 10.1 | .
CCCCNC(=O)c1cn(CC(C)C)c(=O)c2c1c1ccccc1n2C | 53.8* | 17.0 | 4.0 | -24.5 | -2.0 | 5.3
COC(=O)c1cccc(Nc2cc(C)nc(-c3ccccc3O)n2)c1 | 1.8 | -24.9 | 57.9* | . | ? | 23.9
Cc1ccn2c(NC3CCCCC3)c(-c3cccc(SC4CCCCC4)c3)nc2c1 | . | 41.2 | . | . | 99.9* | 7.0
CCCn1c(SCC(=O)Nc2ccc3c(c2)OCCO3)n[nH]c1=O | . | 2.5 | . | . | . | .
COc1cc(NC(=O)c2ccccn2)cc(OC)c1OC | -4.8 | -11.6 | -3.9 | -0.5 | -16.7 | -7.4
Cc1sc(NC(=O)/C=C/c2ccc3c(c2)OCO3)nc1-c1ccccc1 | 19.8 | 12.9 | 24.4 | 0.1 | 108.1* | 15.5
Cc1ccc(Cc2cnc(N3C(=N)SC(c4ccccc4)C3=O)s2)cc1 (stereo not drawn) | 103.5* | -15.8 | -26.0 | -0.5 | 30.4 | 0.3
O=C(c1ccccc1)C1(c2ccccc2)OC1c1ccccc1 (stereo not drawn) | . | 22.2 | . | . | . | .
O=C(Cn1cnc2c(nnn2Cc2ccc(F)cc2)c1=O)Nc1ccccc1 | -35.0 | -0.6 | -15.7 | -0.1 | 6.1 | -5.1
Cc1[nH]c2ccc(F)cc2c1CCN(Cc1cccnc1)C(=S)NC(C)(C)C | -3.2 | 0.2 | 64.9* | -0.7 | -4.0 | -5.6
COc1ccc(F)cc1C(=O)C1CCCN(Cc2cnc(N3CCCC3)s2)C1 (stereo not drawn) | -12.5 | 1.5 | 56.6* | -0.4 | -11.5 | 0.5
O=C(CN1c2ccccc2Sc2ccccc21)NNC(=O)Nc1cccc(Cl)c1 | 49.9* | -27.5 | -6.7 | 0.0 | 82.4* | ?
COc1ccc(C2/C=C\CN(C(=O)c3ccccc3)[C@H](Cc3ccccc3)C(=O)N2Cc2ccc(F)cc2)cc1 (stereo partly drawn) | 18.0 | -9.8 | 15.8 | -0.7 | 26.1 | 93.7*
O=C(NCc1ccccn1)c1cccc(NS(=O)(=O)c2ccccc2F)c1 | -0.6 | 1.6 | -0.7 | 0.4 | -7.4 | -4.4
CCn1c(CNc2ccc(Cl)cc2)nnc1SCc1ccc(Cl)cc1 | -2.6 | 127.2* | 16.7 | . | -0.1 | 2.3
N#CC(C#N)=C1SC(=Nc2ccccc2)C(=Nc2ccccc2)N1c1ccccc1 | . | -16.9 | . | . | . | .
COc1ccc(OC)c(-c2cc(C3CCN(c4ncccc4[N+](=O)[O-])CC3)[nH]n2)c1 | 57.1* | -30.9 | 33.0 | -25.0 | . | -8.3
Cc1ccc(NC(=O)COc2ccc(CCO)cc2-n2nc3ccccc3n2)cc1C | 20.1 | -4.6 | 56.7* | 0.2 | 60.0 | 1.2
Cc1cc(C)c(S(=O)(=O)/N=C2\C=C(NS(=O)(=O)c3ccccc3)C(=O)c3ccccc32)c(C)c1 | 28.2 | 21.6 | -6.9 | -0.2 | -7.2 | .
Cc1cccc(NC(=O)COC(=O)CC2CCCC2)c1C | . | -0.3 | . | . | . | .
SMILES | SKKanGAS inh | PfHsp90 yeast 2 | T cruzi inh | HIF activator | CSC inhib | Beta cell apopt
CN(C)CCCN(C(=O)COc1ccc(Cl)cc1)c1nc2cc3c(cc2s1)OCCO3 | 1.0 | . | 57.1* | -1.6 | -7.3 | .
CN(C(=O)CSc1nnc(-c2cccs2)n1C1CC1)C1CCS(=O)(=O)C1 (stereo not drawn) | . | 14.4 | . | . | . | .
CC(c1nnnn1C(C)(C)C)N(Cc1cccnc1)Cc1ccccc1Cl (stereo not drawn) | -0.5 | 2.0 | 65.9* | -0.4 | -4.1 | 7.3
COc1ccc(-c2csc3ncnc(N4CCN(c5ccccc5OC)CC4)c23)cc1 | 36.1 | -31.1 | 39.1 | -0.6 | 21.6 | 18.1
CC1S/C(=N\N=C\c2cccc([N+](=O)[O-])c2)N(C(C)(C)C)C1=O (stereo not drawn) | -5.4 | 11.1 | 8.0 | 0.1 | 80.6* | 11.0
COc1cccc(N2CCN(C(=O)C3CCC(=O)N(C4CCCCCC4)C3)CC2)c1 (stereo not drawn) | -6.7 | -4.1 | 7.7 | 0.4 | 3.3 | -6.7
Cc1nc(-c2ccc3c(c2)CCC(=O)N3)cs1 | -2.5 | -15.7 | -24.0 | 3.4 | -7.9 | .
Cc1cc2nc(NCCCO)n(CC(=O)c3cc(C(C)(C)C)c(O)c(C(C)(C)C)c3)c2cc1C | . | -0.2 | . | . | 75.1* | 98.4*
Cc1ccc(-c2csc3ncnc(N4CCN(Cc5ccccc5)CC4)c23)cc1 | -2.3 | 6.6 | 4.3 | -0.4 | -18.4 | -1.6
CN(C)c1ccc(N/C=C/C(=O)c2ccc(F)cc2)cc1 | -3.9 | 21.4 | 59.8* | 2.7 | 46.7 | 9.5
CCOc1ccc(CN2CCC(n3nccc3NC(=O)c3ccccc3OC)CC2)cc1 | 14.2 | -6.7 | 61.7* | -0.3 | -5.4 | 6.8
COc1cccc(C2c3cc4c(cc3OC(C)(N3CCCC3)C2C)OCO4)c1O (stereo not drawn) | . | -16.6 | . | . | . | .
COc1ccc2ccc3c(c2c1)N=CC1(O3)N(C)c2ccccc2C1(C)C (stereo not drawn) | 93.4* | 20.5 | 10.4 | -0.1 | 17.2 | -8.2
CN(C(=O)COC(=O)CCc1c[nH]c2ccccc12)C(c1ccccc1)c1ccccc1 | 5.7 | -31.7 | -10.3 | 0.0 | -5.5 | -6.5
CC(C)CCNC(=O)CNC(=S)N(Cc1ccccc1)Cc1cccnc1 | -2.6 | -10.8 | 61.0* | -0.7 | 11.6 | -3.1
O=C(c1cc(COc2ccc3ncccc3c2)on1)N1CCCC1 | -0.3 | -4.0 | 11.7 | 1.6 | 3.7 | 42.2
CC1(C)OC2OC(C3COC(=O)O3)C(OC(=O)c3ccccc3)C2O1 (stereo not drawn) | . | 8.3 | . | . | . | .
O=C1c2ccccc2NC(c2ccc(-c3ccccc3F)o2)N1O (stereo not drawn) | . | . | . | . | 10.5 | -2.3
O=C(NC(=S)Nc1ccc(N2CCOCC2)c(Cl)c1)c1cccs1 | 64.7* | -11.2 | 8.3 | 1.1 | -0.6 | -0.4
COc1cccc(C(=O)NNC(=O)c2ccc3ccccc3c2O)c1 | 8.2 | 8.4 | -0.8 | 0.0 | 8.9 | 3.0
Cc1ccc(S(=O)(=O)CC(=O)N(CCCN2CCOCC2)c2nc3c(F)cccc3s2)cc1 | -3.1 | . | 11.5 | 0.7 | -6.3 | -3.4
CCOc1ccccc1NC(=O)c1nnn(CC(=O)Nc2cc(C)cc(C)c2)c1N | 5.4 | -6.9 | -0.2 | -0.6 | -11.1 | 0.2
